Measurements reported in ChEMBL document CHEMBL4342526, “Exploration of the Structural Space in 4(3H)-Quinazolinone Antibacterials” (J Med Chem, 2020).
≈ marks a conversion by molar mass, not a printed value.

What was measured:
Staphylococcus aureus [1] = assay: Antibacterial activity against Staphylococcus aureus ATCC 29213 measured after 16 to 20 hrs by microdilution method; assay type: functional
How it was run: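 CLSI broth microdilution: two-fold serial dilutions in triplicate in cation-adjusted Mueller–Hinton broth with 2% NaCl, inoculum 5 × 10^5 CFU/mL, incubated at 37 °C for 16–20 h. MIC is the lowest concentration preventing visible growth.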

[2] = Selectivity index, ratio of IC50 for human HeLa cells to MIC for clindamycin/erythromycin/spectinomycin-resistant mec-positive Staphylococcus aureus NRS70; assay type: toxicity
How it was run: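 HeLa cytotoxicity by XTT assay in triplicate, IC50 by nonlinear regression; ratio IC50 over broth microdilution MIC against NRS70.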

Staphylococcus aureus [3] = assay: Antibacterial activity against multi-drug resistant mecA-positive Staphylococcus aureus NRS119 measured after 16 to 20 hrs by microdilution method; assay type: functional
How it was run: (§1)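 CLSI broth microdilution; two-fold serial compound dilutions in triplicate in cation-adjusted Mueller–Hinton broth with 2% NaCl, inoculum 5 × 10^5 CFU/mL; 37 °C for 16–20 h; MIC = lowest concentration with no visible growth.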

Staphylococcus aureus [4] = assay: Antibacterial activity against multi-drug resistant mecA-positive Staphylococcus aureus ATCC 27660 measured after 16 to 20 hrs by microdilution method; assay type: functional; how it was run: as §1
HeLa = assay: Cytotoxicity against human HeLa cells assessed as reduction in cell viability measured after 16 hrs by XTT assay; assay type: cell-based
How it was run: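 HeLa cells (ATCC CCL-2), run in triplicate. Viability was read by XTT, and IC50 was obtained by nonlinear regression.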

Staphylococcus aureus [5] = assay: Antibacterial activity against multi-drug resistant mec-positive Staphylococcus aureus USA300 measured after 16 to 20 hrs by microdilution method; assay type: functional; how it was run: as §1
Staphylococcus aureus [6] = assay: Antibacterial activity against Staphylococcus aureus ATCC 29213 measured after 16 to 20 hrs in presence of bovine serum albumin by microdilution method; assay type: functional
How it was run: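 S. aureus ATCC29213 MIC was run by CLSI microdilution in cation-adjusted Mueller–Hinton broth plus 2% NaCl, with and without 0.5% bovine serum albumin. Compounds were two-fold serially diluted in triplicate, inoculum was 5 × 10^5 CFU/mL, and plates were incubated at 37 °C for 16–20 h. The endpoint was the lowest concentration with no visible growth.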

Staphylococcus aureus [7] = assay: Antibacterial activity against clindamycin/erythromycin/spectinomycin-resistant mec-positive Staphylococcus aureus NRS70 measured after 16 to 20 hrs by microdilution method; assay type: functional; how it was run: as §1
[8] = Protein binding in human plasma at 10 uM measured after 6 hrs UV-UPLC based rapid equilibrium dialysis method; assay type: ADME, cell-free
How it was run: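 Rapid equilibrium dialysis: human plasma was cleared by centrifugation and spiked from a 1 mM DMSO stock to a final 10 μM, against 0.1 M PBS pH 7.4. Dialysis ran 6 h at 37 °C with orbital shaking. Buffer (free) and plasma (total) aliquots were mixed with internal standard in acetonitrile and measured by UPLC-UV at 285 nm. B% = (Cp−Cf)/Cp×100.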

MIC (Staphylococcus aureus [1]) [µg/mL]	SMILES	also measured
> 128	N#Cc1ccc(/C=C/c2nc3ccccc3c(=O)n2-c2cccc(C(=O)O)n2)cc1	–
> 128	O=C(O)c1cccc(-n2c(/C=C/c3cc[n+]([O-])cc3)nc3ccccc3c2=O)c1	–
> 128	O=C(O)c1cccc(-n2c(/C=C/c3cccnc3)nc3ccccc3c2=O)c1	–
> 128	COC(=O)c1cccc(-n2c(/C=C/c3ccc(C#N)cc3)nc3ccccc3c2=O)c1O	–
64 (≈ 178 µM)	Nc1cccc(-n2c(NCc3ccc(F)cc3)nc3ccccc3c2=O)c1	–
> 128	O=C(O)c1cccc(-n2c(/C=C/c3cc[nH]c(=O)c3)nc3ccccc3c2=O)c1	–
> 128	N#Cc1ccc(/C=C/c2nc3ccccc3c(=O)n2-c2ccc3nc[nH]c3c2)cc1	–
64 (≈ 162 µM)	N#Cc1ccc(/C=C/c2nc3ccccc3c(=O)n2-c2cccc(C(=O)O)c2)cn1	–
> 128	N#Cc1ccc(/C=C/c2nc3ccccc3c(=O)n2-c2cc(C(=O)O)ccc2O)cc1	–
> 128	N#Cc1ccc(/C=C/c2nc3ccccc3c(=O)n2-c2cccc(C(=O)O)c2O)cc1	–
> 128	COc1ccc(C(=O)O)cc1-n1c(/C=C/c2ccc(C#N)cc2)nc2ccccc2c1=O	–
32 (≈ 81.3 µM)	N#Cc1ccc(/C=C/c2nc3ccccc3c(=O)n2-c2ccccc2C(=O)O)cc1	–
> 128	O=C(O)c1cccc(-n2c(/C=C/C3CC3)nc3ccccc3c2=O)c1	–
16 (≈ 39 µM)	COC(=O)c1cccc(-n2c(NCc3ccc(C#N)cc3)nc3ccccc3c2=O)c1	–
> 128	N#Cc1ccc(COc2nc3ccccc3c(=O)n2-c2cccc(C(=O)O)c2)cc1	–
64 (≈ 149 µM)	N#Cc1ccc(/C=C/c2nc3ccccc3c(=O)n2-c2ccc(F)c(C(=O)O)c2F)cc1	–
16 (≈ 38.9 µM)	N#Cc1ccc(/C=C/c2nc3ccccc3c(=O)n2-c2ccc(F)c(C(=O)O)c2)cc1	–
> 128	N#Cc1ccc(/C=C/c2nc3ccccc3c(=O)n2-c2cccc(CN3C(=O)c4ccccc4C3=O)c2)cc1	–
128 (≈ 371 µM)	CC(C(=O)O)n1c(/C=C/c2ccc(C#N)cc2)nc2ccccc2c1=O (stereo not drawn)	–
> 128	COC(=O)c1cccc(-n2c(NCc3ccc(F)cc3)nc3ccccc3c2=O)c1	–
8 (≈ 21.4 µM)	O=C(O)c1cccc(-n2c(/C=C/c3cccs3)nc3ccccc3c2=O)c1	–
8 (≈ 20.2 µM)	N#Cc1ccc(CCc2nc3ccccc3c(=O)n2-c2cccc(C(=O)O)c2)cc1	–
> 128	N#Cc1ccc(/C=C/c2nc3ccccc3c(=O)n2-c2cc(C(=O)O)ccc2C(F)(F)F)cc1	–
64 (≈ 173 µM)	O=C(O)c1cccc(-n2c(/C=C/c3ccncc3)nc3ccccc3c2=O)c1	–
> 128	N#Cc1ccc(CNc2nc3ccccc3c(=O)n2-c2cccc([N+](=O)[O-])c2)cc1	–
> 128	O=C(O)c1cccc(-n2c(/C=C/c3cncs3)nc3ccccc3c2=O)c1	–

MIC (Staphylococcus aureus [1]) [µg/mL]	SMILES	also measured
> 128	O=C(O)c1cccc(-n2c(/C=C/c3ccnc(F)c3)nc3ccccc3c2=O)c1	–
> 128	N#Cc1ccc(CNc2nc3ccccc3c(=O)n2-c2cccc(C(=O)O)c2)cc1	–
> 128	N#Cc1ccc(/C=C/c2nc3ccccc3c(=O)n2-c2cc(C(=O)O)ccn2)cc1	–
32 (≈ 85.5 µM)	O=C(O)c1cccc(-n2c(/C=C/c3ccsc3)nc3ccccc3c2=O)c1	–
> 128	N#Cc1ccc(/C=C/c2nc3ccccc3c(=O)n2-c2cc(F)cc(C(=O)O)c2)cc1	–
> 128	O=C(O)c1cccc(-n2c(/C=C/c3ccc[nH]c3=O)nc3ccccc3c2=O)c1	–
> 128	O=C(O)c1cccc(-n2c(/C=C/c3cccnc3F)nc3ccccc3c2=O)c1	–
16 (≈ 31.9 µM)	N#Cc1ccc(/C=C/c2nc3ccccc3c(=O)n2-c2cccc(NC(=O)NCCc3cnc[nH]3)c2)cc1	–
> 128	N#Cc1ccc(/C=C/c2nc3ccccc3c(=O)n2-c2cc(O)cc(C(=O)O)c2)cc1	–
8 (≈ 19.4 µM)	N#Cc1ccc(/C=C/c2nc3ccccc3c(=O)n2-c2cccc(C(=O)O)c2F)cc1	–
> 128	N#Cc1ccc(/C=C/c2nc3ccccc3c(=O)n2-c2ccc3[nH]c(=S)[nH]c3c2)cc1	–
> 128	O=C(O)c1cccc(-n2c(/C=C/c3nccs3)nc3ccccc3c2=O)c1	–
32 (≈ 84.6 µM)	N#Cc1ccc(/C=C/c2nc3ccccc3c(=O)n2-c2cccc(CN)c2)cc1	–
> 128	N#Cc1ccc(/C=C/c2nc3ccccc3c(=O)n2-c2ccc3[nH]c(=O)[nH]c3c2)cc1	–
0.015 (≈ 0.0339 µM)	CS(=O)(=O)Nc1cccc(-n2c(/C=C/c3ccc(C#N)cc3)nc3ccccc3c2=O)c1	–
> 128	O=C(O)c1cccc(-n2c(/C=C/c3ccc(=O)[nH]c3)nc3ccccc3c2=O)c1	–
8 (≈ 21.8 µM)	N#Cc1ccc(CNc2nc3ccccc3c(=O)n2-c2cccc(N)c2)cc1	–
16 (≈ 41 µM)	N#Cc1ccc(/C=C/c2nc3ccccc3c(=O)n2-c2cccc(N=[N+]=[N-])c2)cc1	–
> 128	N#Cc1ccc(/C=C/c2nc3ccccc3c(=O)n2CCC(=O)O)cc1	–
> 128	O=c1c2ccccc2nc(NCc2ccc(F)cc2)n1-c1cccc([N+](=O)[O-])c1	–
> 128	CNCCC(=O)Nc1cccc(-n2c(/C=C/c3ccc(C#N)cc3)nc3ccccc3c2=O)c1	–
32 (≈ 65.1 µM)	N#Cc1ccc(/C=C/c2nc3ccccc3c(=O)n2-c2cccc(NC(=O)CN3CCOCC3)c2)cc1	–
> 128	Nc1cccc(-n2c(N3CCN(c4ccc(Cl)cc4)CC3)nc3ccccc3c2=O)c1	–
> 128	N#Cc1ccc(/C=C/c2nc3ccccc3c(=O)n2-c2cccc(NC(=O)NCc3cnc[nH]3)c2)cc1	–
> 128	COC(=O)c1cccc(-n2c(/C=C/c3ccc(C#N)cc3)nc3ccccc3c2=O)n1	–

SMILES	MIC (Staphylococcus aureus [1]) [µg/mL]	also measured
N#Cc1ccc(/C=C/c2nc3ccccc3c(=O)n2-c2cccc(N)c2)cc1	0.5 (≈ 1.37 µM)	–
Nc1cccc(-n2c(N3CCCCC3)nc3ccccc3c2=O)c1	> 128	–
O=c1c2ccccc2nc(N2CCCCC2)n1-c1cccc([N+](=O)[O-])c1	> 128	–
N#Cc1ccc(/C=C/c2nc3ccccc3c(=O)n2-c2ccc(N)cc2)cc1	> 128	–
C#Cc1ccc(/C=C/c2nc3ccccc3c(=O)n2-c2cccc(C(=O)O)c2)cc1	0.03 (≈ 0.0764 µM)	selectivity ratio [2]: > 256; MIC (Staphylococcus aureus [3]): 0.125 µg/mL (≈ 0.319 µM); MIC (Staphylococcus aureus [4]): 0.125 µg/mL (≈ 0.319 µM); IC50 (HeLa): > 128 µg/mL; MIC (Staphylococcus aureus [5]): 0.03 µg/mL (≈ 0.0764 µM); MIC (Staphylococcus aureus [6]): 0.25 µg/mL
CS(=O)(=O)Nc1cccc(-n2c(NCc3ccc(C#N)cc3)nc3ccccc3c2=O)c1	0.125 (≈ 0.281 µM)	selectivity ratio [2]: 248; MIC (Staphylococcus aureus [7]): 0.25 µg/mL (≈ 0.561 µM); MIC (Staphylococcus aureus [3]): 0.25 µg/mL (≈ 0.561 µM); MIC (Staphylococcus aureus [4]): 0.125 µg/mL (≈ 0.281 µM); IC50 (HeLa): 62 µg/mL (≈ 139 µM); PPB [8]: > 99.9%; MIC (Staphylococcus aureus [5]): 0.25 µg/mL (≈ 0.561 µM); MIC (Staphylococcus aureus [6]): 1 µg/mL
O=C(O)c1cccc(-n2c(SCc3ccccc3)nc3ccccc3c2=O)c1	0.25 (≈ 0.644 µM)	selectivity ratio [2]: > 128; MIC (Staphylococcus aureus [7]): 0.5 µg/mL (≈ 1.29 µM); MIC (Staphylococcus aureus [3]): 1 µg/mL (≈ 2.57 µM); IC50 (HeLa): > 64 µg/mL; PPB [8]: > 99.9%; MIC (Staphylococcus aureus [5]): 1 µg/mL (≈ 2.57 µM); MIC (Staphylococcus aureus [6]): 4 µg/mL
O=C(O)c1cccc(-n2c(/C=C/c3ccc(Cl)s3)nc3ccccc3c2=O)c1	0.5 (≈ 1.22 µM)	selectivity ratio [2]: 360; MIC (Staphylococcus aureus [7]): 0.5 µg/mL (≈ 1.22 µM); MIC (Staphylococcus aureus [4]): 0.5 µg/mL (≈ 1.22 µM); IC50 (HeLa): 180 µg/mL (≈ 440 µM); PPB [8]: 99.3%; MIC (Staphylococcus aureus [5]): 1 µg/mL (≈ 2.45 µM); MIC (Staphylococcus aureus [6]): 4 µg/mL
O=C(O)c1cccc(-n2c(/C=C/c3ccc(I)cc3)nc3ccccc3c2=O)c1	0.5 (≈ 1.01 µM)	selectivity ratio [2]: 200; MIC (Staphylococcus aureus [7]): 0.5 µg/mL (≈ 1.01 µM); MIC (Staphylococcus aureus [3]): 2 µg/mL (≈ 4.05 µM); MIC (Staphylococcus aureus [4]): 0.5 µg/mL (≈ 1.01 µM); IC50 (HeLa): 100 µg/mL (≈ 202 µM); PPB [8]: > 99.9%; MIC (Staphylococcus aureus [5]): 0.25 µg/mL (≈ 0.506 µM); MIC (Staphylococcus aureus [6]): 16 µg/mL
N#Cc1ccc(/C=C/c2nc3ccccc3c(=O)n2-c2ccccc2[N+](=O)[O-])cc1	> 128	–
N#Cc1ccc(/C=C/c2nc3ccccc3c(=O)n2-c2cccnc2)cc1	> 128	–
N#Cc1ccc(/C=C/c2nc3ccccc3c(=O)n2-c2cc(C(=O)O)ccc2Cl)cc1	2 (≈ 4.67 µM)	selectivity ratio [2]: > 64; MIC (Staphylococcus aureus [7]): 2 µg/mL (≈ 4.67 µM); MIC (Staphylococcus aureus [3]): 2 µg/mL (≈ 4.67 µM); MIC (Staphylococcus aureus [4]): 2 µg/mL (≈ 4.67 µM); IC50 (HeLa): > 128 µg/mL; PPB [8]: > 99.9%; MIC (Staphylococcus aureus [5]): 1 µg/mL (≈ 2.34 µM); MIC (Staphylococcus aureus [6]): 16 µg/mL
CC(=O)NC[C@H]1CN(c2ccc(N3CCOCC3)c(F)c2)C(=O)O1 [LINEZOLID]	1 (≈ 2.96 µM)	–
N#Cc1ccc(/C=C/c2nc3ccccc3c(=O)n2-c2cccc(CNC(=O)C(F)(F)F)c2)cc1	0.5 (≈ 1.05 µM)	selectivity ratio [2]: 2; MIC (Staphylococcus aureus [7]): 64 µg/mL (≈ 135 µM); MIC (Staphylococcus aureus [4]): 64 µg/mL (≈ 135 µM); IC50 (HeLa): 150 µg/mL (≈ 316 µM); PPB [8]: > 99.9%; MIC (Staphylococcus aureus [5]): 4 µg/mL (≈ 8.43 µM); MIC (Staphylococcus aureus [6]): 8 µg/mL
N#Cc1ccc(/C=C/c2nc3ccccc3c(=O)n2-c2ccc([N+](=O)[O-])cc2)cc1	> 128	–
CC(=O)NS(=O)(=O)c1cccc(-n2c(/C=C/c3ccc(C#N)cc3)nc3ccccc3c2=O)c1	4 (≈ 8.5 µM)	selectivity ratio [2]: 50; MIC (Staphylococcus aureus [3]): 2 µg/mL (≈ 4.25 µM); IC50 (HeLa): 200 µg/mL (≈ 425 µM); PPB [8]: 99.2%
N#Cc1ccc(/C=C/c2nc3ccccc3c(=O)n2-c2cccc(C#N)c2)cc1	> 128	–
